Measurements: the EternaBench riboswitch data

System: MS2 coat protein
Assay: apparent Kd, MS2 coat protein; higher = weaker binding; RNA-MaP array; FMN 200 µM where present
Outline: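 SNAP-549-labelled MS2 coat protein, doubled from 0.7 or 1.5 nM to 3 µM, was titrated over designs transcribed by stalled E. coli RNA polymerase on Illumina sequencing-chip clusters. Titrations were run without and then with constant ligand in 100 mM Tris-HCl pH 7.5, 80 mM KCl, 4 mM MgCl2, BSA, DTT, yeast tRNA and Tween-20. The apparent Kd is the median of filtered per-cluster fits to green signal normalised to red-channel RNA signal and control-cluster median Fmax.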

[1] = designed as: ON switch for flavin mononucleotide, no ligand
[2] = ligand present: flavin mononucleotide, designed as: ON switch for flavin mononucleotide
[3] = designed as: OFF switch for flavin mononucleotide, no ligand
[4] = ligand present: flavin mononucleotide, designed as: OFF switch for flavin mononucleotide

Sequence	apparent Kd [1]	apparent Kd [2]	apparent Kd [3]	apparent Kd [4]
CGUGUGUGAACAGGAUAUUGGAACGUACCUCGCCACAUGAGGAUCACCCAUGUCGUUGCUCACGCCAAGAAGGGUUUACGCCUA	248 nM	226 nM	–	–
CGCAACUCUUCUCAUGUAAACAUGAGGAUCACCCAUGUAAUGAGAAGGAGGAAGAAGAGAGAUUCCUAGGAUAUCAGAGUUGCG	–	–	5.41 nM	5.52 nM
UGCCGAUGAGGAUAUACAUUGAAUUUGAUUCAUGUAAAACUACAUGAGGAUCACCCAUGUAGAAGGCAUUGGCU	–	–	16.9 nM	30.4 nM
ACAUGCAUUCGAGGAUAUCGGUGAUUAAUUCUACGAGAAGGCGAUUUAAGAUAUAUUGUUUUAGACAUGAGGAUCACCCAUGUA	29 nM	23.2 nM	–	–
GCGCAGCUGGGUGAGGAUAUCGGUGGUAAAACAUGAGGAUCACCCAUGUCCGGAGCUCGGACUUCCGAGAAGGCACCCGGCUGCA	39 nM	9.8 nM	–	–
GUGACGAUGUAAGGAUAUGCUGAGGAUAACUCAGCAGAAGGUACAUGAGGAUCACCCAUGUAACGUCACAAUAAUAAUAAUAAU	–	–	12.3 nM	22.9 nM
UCAACCAGCGCCGGUUAAACAUGAGGAUCACCCAUGUACUCCAGAAGGCCGCCCAAGAACGGAGUGGAGGAUAUGGAGGUUCUC	46.8 nM	38.7 nM	–	–
UGUCUAUUUGAAGGAUAUCUAAGCAUAAACCAGAGAGAAGGUCAAUUAUACAUGAGGAUCACCCAUGUUGAGAUUAAUGGGUUU	–	–	20.5 nM	26.4 nM
AGUUGUAAUACAGGAUAUAUAUUAUUUUUAUUUAUAGAAGGGUAAUCACAUGAGGAUCACCCAUGUAUAUACGAGGAAGAAGAG	291 nM	329 nM	–	–
AAAAGUUUGGAGGAUAUCCAUCCAAACGGAUAAGGAGAAGGCCGGACAUGAGGAUCACCCAUGUGAUUAGGUUA	–	–	14.2 nM	24.8 nM
GGAGGAGGAGUGAGGAUAUGGUGGUGGAAACACCACCAGAAGGCACAUGAGGAUCACCCAUGUGAAGAAGAGAA	–	–	18.9 nM	24.9 nM
UUCGUGCAGCUUUGCUGUACGCGUACAUGAGGAUCACCCAUGUAGGAUAUGGUACGCGUUGCGUGCUAGAAGGAUAUGGAGAGG	–	–	18.4 nM	22.9 nM
GGACAUUUACAGAAGGGCAAGUUUUAUAGUGAAUAUUUAGUUCUGACUUGCAGGAUAUGUUGAACAUGAGGAUCACCCAUGUCC	16.4 nM	10.5 nM	–	–
GAUUAAUGCAAGGAUAUGCUAUUAUUUUAUUUUGCAGAAGGUGCAACAUGAGGAUCACCCAUGUUGGAGGGUAU	–	–	19.8 nM	29.8 nM
UUUUUUGUUGUGAGGAUAUCGUUUUUGUUUUGGAUCGAGAAGGCACAUGAGGAUCACCCAUGUUUGUUGUGGUU	–	–	88.8 nM	159 nM
UAUGGUAAAGUCAGGAUAUACGUACGUCGUUCUAGGUAGAAGGGACAUGAGGAUCACCCAUGUAUGAUAGUGUU	–	–	46.5 nM	42.8 nM
AAUUAGGUCACAGGAUAUACUACAUCCAAUGCAGUAGAAGGGUGACACAUUCUGUGCAGACAUGAGGAUCACCCAUGUAACCAC	11.6 nM	6.39 nM	–	–
AGCAUGCUAGGAUAUACGGGACAUUAGGGUUCGUUGUGUGGACAUGAGGAUCACCCAUGUAGAAGGAGCGUGCA	–	–	86.6 nM	374 nM
UCAUCAACGGGCGGGUCGGUUGGACAUGAGGAUCACCCAUGUAGAAGGACCGGUGGACUCCGGCGGUAGGAUAUACAUAUGGUG	–	–	29.2 nM	36.7 nM
AAGUCGCACCAGAAGGGUCAACCAAUAAAUUAGACAGGAUAUGGGCGAUAUGUAUGUCGCGACAUGAGGAUCACCCAUGUCCGG	17.7 nM	6.08 nM	–	–
GGGUACAUCGGAGGAUAUCAUGUAAAUACAUGAGGAUCACCCAUGUCGAUGGAGACAUCGGAGUUUGAGAAGGCCGAUGUACCG	150 nM	6.58 nM	–	–

Sequence	apparent Kd [1]	apparent Kd [2]	apparent Kd [3]	apparent Kd [4]
ACUAGAUGAGGAUAUGCAUGUUUUCAUGUUCUUCUAGAUUAACAUGAGGAUCACCCAUGUAGAAGGCGUCUUAU	–	–	19.4 nM	37.9 nM
AUUUAUGUUGAGGAUAUGCUAAAAUGUAUAGUUGCAGAAGGCGACACAUGAGGAUCACCCAUGUUCAUGGAAUU	–	–	37 nM	43.7 nM
AGUGUCAUUUAGAAGGCCUCAUGACAUGAGGAUCACCCAUGUUAUCAUGGGAGGAUAUGGAUGAUAUAGUUAUGUUUCGUAGUA	307 nM	112 nM	–	–
AGUCGGAGCAGAGGAUAUACAUGAGGAUCACCCAUGUAAUAGGAUGAAGCCUGGAAACAGGCAAUGUAGAAGGCUGCUCCGACA	–	–	60.1 nM	589 nM
UCAUAUAUACAAGGAUAUCAAUUAUUUACACAUCCUACAUGAGGAUCACCCAUGUUUUAAUAUUUUGAGAAGGUGUAAUGUCGG	24 nM	30.7 nM	–	–
UGAUAGGACAGAGGAUAUGCCGAUAGGAUUUACUAUCGAAGAAUCCUCACAUGAGGAUCACCCAUGUAGAAGGCUGUCCUAUCU	–	–	7.36 nM	35.9 nM
GAAGGAUGAGCGUAGGAUAUAGGAGGAGUGACAUGAGGAUCACCCAUGUGGUAGGAGGGAGGGUACUAGAAGGACGAGGAAGAGG	63.5 nM	52.2 nM	–	–
GGGACCAACACAGGAUAUGCUAUCCUUUGGGUAGCAGAAGGGUGAAACAUGAGGAUCACCCAUGUGGUUCCAGGGCGUGAGCCC	1580 nM	99.6 nM	–	–
ACUGUUUGAUUCCUCUUAUACAUGAGGAUCACCCAUGUUAUCGAGGAUAUGCAUUAGAGUGUUUAGCAGAAGGCGAUGUAAUUC	–	–	5.89 nM	12.9 nM
UGAUAGGACAGAGGAUAUACCGAUAGGAUCUACUAUCGAACAAUUCUCACAUGAGGAUCACCCAUGUAGAAGGCUGUCCUAUCU	–	–	15.8 nM	30.2 nM
AAUAUAAGAGCUGGAAAUCUCAAAACAUGAGGAUCACCCAUGUAGGAUAUCAGCACGAUAAGUGCUGAGAAGGACAUCCAGCUC	–	–	16 nM	18.1 nM
AGCAGACGAGGAUAUAGAUUUGUUGACAUGAGGAUCACCCAUGUGAUCGAUCUAUUAUAUUUAGAAGGUGUCUGCU	–	–	12.9 nM	13.5 nM
UCUGUCGUUGUGAGGAUAUGCCCAAAUAAAAGCGGGCAGAAGGCACAUGAGGAUCACCCAUGUCCUGCGGUUUU	–	–	21.4 nM	237 nM
CUUUUGUGAGGAUAUCAGUGGUAAUACAAUAGUAUUACUACUGAGAAGGCACAUGAGGAUCACCCAUGUUCCUC	–	–	44.5 nM	220 nM
GAAUAAUUGAUCCAUUUUUAAAACAUGAGGAUCACCCAUGUGCAGGAUAUCGUGUGAGUUAAAUACGAGAAGGGCAAGAACUGU	–	–	201 nM	214 nM
ACUAUACGAGGAUAUGCUGUCAAUACUCCGGAGUUAGUAUGACAUGAGGAUCACCCAUGUAGAAGGCGUAUACU	–	–	26.7 nM	19.6 nM
UCGGCGCGAGGAUAUACGUUUGCUUUUUUUUGUCUUUGUGUACAUGAGGAUCACCCAUGUAGAAGGCGCGCCGC	–	–	21.3 nM	36.7 nM
AGCUGGUGACAGCAAGAAACUUCACAUGAGGAUCACCCAUGUAGAAGGCUGUACGGUUACCGUACAGAGGAUAUACAUUGAAGU	–	–	7.16 nM	13.3 nM
GUCGGAUGUAUAGGAUAUCGACUGGAAUACAGUCGAGAAGGAUACAUGAGGAUCACCCAUGUAAUAAUAAUAAUAAUAACCGAC	–	–	12.5 nM	24 nM
UUAUUGUGAGGAUAUCAGGUGUGCUAGCGUACUGGUACAUCUGAGAAGGCACAUGAGGAUCACCCAUGUUUCUU	–	–	23.4 nM	66.9 nM
GCCGGGCGAGGAUAUACAUGAGGAUCACCCAUGUAGAUCCUCCGGCGAAAGCCGGGUUGUAGAAGGCGCCCGGC	–	–	14.9 nM	25.7 nM
